Measured values: ChEMBL document CHEMBL1126619, “Design of thymidylate synthase inhibitors using protein crystal structures: the synthesis and biological evaluation of a novel class of 5-substituted quinazolinones” (J Med Chem, 1993)

Assays:
CCRF-CEM = test: Inhibition of human lymphoblastic leukemia (CCRF-CEM) cell growth measured using a modification of the MTT36 colorimetric assay of Mosmann; assay type: functional, cell-based
GC3/MTK- = test: Inhibition of cellular growth in human adenocarcinoma cell line (GC3/M TK) deficient in thymidine kinase; assay type: functional, cell-based
Thymidylate synthase [1] = target: T1, Thymidylate synthase (Escherichia coli, UniProt C3SWJ7); test: (§1) Inhibition of purified Escherichia coli Thymidylate synthase
T1 sequence (C3SWJ7 whole entry): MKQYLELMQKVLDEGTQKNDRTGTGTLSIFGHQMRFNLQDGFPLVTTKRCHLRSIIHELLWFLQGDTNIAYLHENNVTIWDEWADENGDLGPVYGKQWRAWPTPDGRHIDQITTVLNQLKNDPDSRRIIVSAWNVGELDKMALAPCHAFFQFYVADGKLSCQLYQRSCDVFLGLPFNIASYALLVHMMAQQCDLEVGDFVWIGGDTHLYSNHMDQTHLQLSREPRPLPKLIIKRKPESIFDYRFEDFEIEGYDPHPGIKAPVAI

Thymidylate synthase [2] = target: T1, Thymidylate synthase; test: as §1; remark: listed apart in the source
Thymidylate synthase [3] = target: T2, Thymidylate synthase (Homo sapiens, UniProt P04818); test: (§2) Inhibition of human Thymidylate synthase
T2 sequence (P04818 whole entry): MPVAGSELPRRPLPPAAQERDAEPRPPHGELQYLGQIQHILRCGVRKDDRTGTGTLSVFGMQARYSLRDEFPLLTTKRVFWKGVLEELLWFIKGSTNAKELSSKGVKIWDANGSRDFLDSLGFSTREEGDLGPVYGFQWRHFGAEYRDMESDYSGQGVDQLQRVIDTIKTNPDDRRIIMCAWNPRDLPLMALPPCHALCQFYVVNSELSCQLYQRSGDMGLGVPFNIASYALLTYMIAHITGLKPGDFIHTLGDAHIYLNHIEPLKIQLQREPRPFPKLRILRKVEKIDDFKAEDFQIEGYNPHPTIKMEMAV

L1210 [4] = test: Inhibition of mouse L1210 (murine leukemia) cell growth measured using a modification of the MTT36 colorimetric assay of Mosmann; assay type: functional, cell-based
L1210 [5] = test: The ratio of IC50 of the inhibitor (assayed in L1210 cells) in presence and absence of thymidine; assay type: functional, Mus musculus
Outline: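 Murine L1210 leukemia cells grown in RPMI-1640 with 5% fetal calf serum and 0.5% DMSO, seeded at 1000 cells/well, over nine 2-fold serial dilutions of compound, with or without 10 μM thymidine replenished daily over 3 days.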

Thymidylate synthase [6] = target: T2, Thymidylate synthase; test: as §2; remark: listed apart in the source
Thymidylate synthase [7] = target: T2, Thymidylate synthase; test: Compound was tested for TS activity against human Thymidylate synthase by tight binding kinetics
[8] = Partition coefficient (logP); assay type: physicochemical; conditions: octanol/water

| IC50 (CCRF-CEM) | Ki (Thymidylate synthase [1]) | Ki (Thymidylate synthase [2]) | Ki (Thymidylate synthase [3]) | IC50 (L1210 [4]) | Ki (Thymidylate synthase [6]) | logP [8] | Structure (SMILES) | IC50 (GC3/MTK-) | Thymidine shift (L1210 [5]) | Ki (Thymidylate synthase [7]) |
| --- | --- | --- | --- | --- | --- | --- | --- | --- | --- | --- |
| > 26.9 µM | 30 µM | 10 µM | 0.96 µM |  |  |  | Cc1nc(O)c2c(Sc3ccncc3)cccc2n1 | > 26.9 µM |  |  |
| > 4.2 µM |  | > 10 µM | > 10 µM | > 4.2 µM |  |  | Cc1nc(O)c2c(Sc3ccccc3)cccc2n1 |  |  |  |
| > 2 µM |  |  | 0.028 µM | 1.8 µM | 0.024 µM |  | Cc1ccc2nc(N)nc(O)c2c1Sc1ccnc(C(F)(F)F)c1 | > 2 µM | >5 |  |
| 2.1 µM |  |  | 0.02 µM | 1.3 µM | 0.018 µM |  | Nc1nc(O)c2c(Sc3ccncc3)c(Cl)ccc2n1 | 2.05 µM | ~14 |  |
| 4.2 µM | 0.53 µM | 0.24 µM | 0.039 µM | 4.2 µM | 0.066 µM |  | Cc1cc(Sc2c(C)ccc3nc(C)nc(O)c23)ccn1 | 5 µM |  |  |
| > 50 µM |  |  | 0.141 µM | 50 µM | 0.065 µM |  | Cc1nc(O)c2c(Sc3ccc(C(=O)O)cc3)c(C)ccc2n1 | > 50 µM | >5 |  |
| > 50 µM | > 80 µM | > 80 µM | 120 µM | > 50 µM | 190 µM |  | Cc1nc(O)c2c(Sc3ccccn3)cccc2n1 | > 50 µM | 1 |  |
| 4.9 µM |  |  | 0.032 µM | 1.8 µM | 0.05 µM |  | Cc1ccc2nc(N)nc(O)c2c1Sc1ccnc(N(C)C)c1 | 5.2 µM | >20 |  |
| > 50 µM |  | > 100 µM | > 100 µM | > 50 µM |  |  | Cc1nc(O)c2c(Oc3ccccc3)cccc2n1 |  |  |  |
| 10.5 µM |  |  | 0.08 µM | 4.05 µM | 0.058 µM |  | Cc1nc(O)c2c(Sc3ccnc(N(C)C)c3)c(C)ccc2n1 | 18 µM | 4.25 |  |
| 0.81 µM | 0.14 µM | 0.049 µM |  | 1 µM |  |  | Cc1ccc2nc(N)[nH]c(=O)c2c1Sc1ccncc1 [NOLATREXED] | 1 µM |  |  |
| > 10 µM |  |  | 0.2 µM | > 10 µM | 0.59 µM |  | CCc1ccc2nc(C)nc(O)c2c1Sc1ccncc1 | > 10 µM | ~10 |  |
|  | 0.71 µM | 0.28 µM | 0.037 µM |  | 0.046 µM |  | COc1cc(Sc2c(C)ccc3nc(C)nc(O)c23)ccn1 | > 5 µM |  |  |
| 5.2 µM | 0.82 µM | 0.5 µM | 0.093 µM | 3.5 µM | 0.058 µM | 2.16 | Cc1nc(O)c2c(Sc3ccncc3)c(C)ccc2n1 | 6 µM | >14 |  |
| 2.9 µM | 0.73 µM | 0.49 µM | 0.056 µM | 3 µM | 0.078 µM | 3.29 | Cc1nc(O)c2c(Sc3ccc([N+](=O)[O-])cc3)c(C)ccc2n1 | > 4 µM | 3.3 |  |
| 0.99 µM |  |  |  | 1.05 µM |  |  | Cc1nc(O)c2c(Sc3ccc(C(=O)N[C@H](CCC(=O)O)C(=O)O)cc3)c(C)ccc2n1 | 4.1 µM | >22 | 0.00131 µM |

| Structure (SMILES) | IC50 (CCRF-CEM) | Ki (Thymidylate synthase [1]) | Ki (Thymidylate synthase [2]) | Ki (Thymidylate synthase [3]) | IC50 (L1210 [4]) | Ki (Thymidylate synthase [6]) | logP [8] | IC50 (GC3/MTK-) | Thymidine shift (L1210 [5]) | Ki (Thymidylate synthase [7]) |
| --- | --- | --- | --- | --- | --- | --- | --- | --- | --- | --- |
| Cc1nc(O)c2c(Sc3ccnnc3)c(C)ccc2n1 |  | 1.1 µM | 0.6 µM | 0.087 µM |  |  |  | > 12.5 µM |  |  |
| Cc1nc(O)c2c(Sc3cccnc3)c(C)ccc2n1 | > 2.5 µM | 9.3 µM | 1.7 µM | 0.31 µM | > 2.5 µM | 1.1 µM |  | > 2.5 µM |  |  |
| Cc1ccc2nc(N)nc(O)c2c1Sc1ccc(C(=O)N[C@H](CCC(=O)O)C(=O)O)cc1 | 0.52 µM |  |  |  | 2.5 µM |  |  | 1.7 µM | ~8 | 0.000124 µM |
| Cc1nc(O)c2c(Sc3ccncc3)c(O)ccc2n1 | > 50 µM | 190 µM | 51 µM | 8.8 µM | > 50 µM |  |  | > 50 µM | 1 |  |
| Cc1nc2ccc(C)c(Sc3ccc(S(=O)(=O)c4ccccc4)cc3)c2c(=O)[nH]1 | 2.1 µM |  |  |  | 1.8 µM |  | 4.67 | 4.5 µM |  |  |
| Cc1nc(O)c2c(Sc3ccnc(C(F)(F)F)c3)c(C)ccc2n1 |  | 0.54 µM | 0.23 µM | 0.07 µM |  |  |  |  |  |  |
| Cc1ccc2nc(N)nc(O)c2c1Sc1ccnnc1 | 0.88 µM |  |  | 0.013 µM | 1.6 µM |  |  | 1.5 µM | 17.6 |  |
| COc1ccc2nc(C)nc(O)c2c1Sc1ccncc1 | 26 µM | 3.9 µM | 1.5 µM |  | 21 µM |  |  | 32 µM |  |  |
